ChEMBL document CHEMBL4350958, “Rational Design of Short Peptide Variants by Using Kunitzin-RE, an Amphibian-Derived Bioactivity Peptide, for Acquired Potent Broad-Spectrum Antimicrobial and Improved Therapeutic Potential of Commensalism Coinfection of Pathogens” (J Med Chem, 2019)
In brackets after ≈: the same amount, converted by molar mass.

What was measured:
[1] = test system: Salmonella typhimurium; test: Bactericidal activity against Salmonella typhimurium ATCC 14028 incubated for 24 hrs followed by replating on agar plate and measured after overnight incubation; type: functional, Salmonella enterica subsp. enterica serovar Typhimurium; details: for MBC: Salmonella enterica, ATCC 14028, 24 h, read-out: MBC>99.9
How it was run: (§1)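 Mid-log bacteria diluted in MHB to (0.5–1) × 10^5 CFU/mL and mixed 1:1 with peptide serially diluted in 0.2% BSA. After 24 h at 37 °C, 50 μL of each mixture was plated on agar and incubated overnight. MBC taken as the lowest concentration killing >99.9% of cells. At least three independent experiments, each with three technical replicates.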

[2] = test system: Escherichia coli; test: Antibacterial activity against Escherichia coli ATCC 25922 measured after 18 to 24 hrs in presence of CaCl2; type: functional
[3] = test system: Staphylococcus aureus; test: Antibacterial activity against Staphylococcus aureus ATCC 29213 measured after 18 to 24 hrs in presence of KCl; type: functional
[4] = test system: Escherichia coli; test: Antibacterial activity against Escherichia coli ATCC 25922 measured after 18 to 24 hrs in presence of NaCl; type: functional
[5] = test system: Escherichia coli; test: Antibacterial activity against Escherichia coli UB1005 measured after 24 hrs; type: functional
How it was run: (§2)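 Broth microdilution adapted from NCCLS. Mid-log bacteria were diluted in MHB to a final (0.5–1) × 10^5 CFU mL−1. Peptides were serially diluted in 0.2% BSA and mixed with an equal volume of cells. After 24 h at 37 °C, MIC was read at A492 as the lowest concentration inhibiting 95% of growth. At least three independent experiments, each with three technical replicates.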

[6] = test system: Pseudomonas aeruginosa; test: Antibacterial activity against Pseudomonas aeruginosa ATCC 27853 measured after 24 hrs; type: functional; how it was run: as §2
[7] = test system: Candida parapsilosis; test: Antifungal activity against Candida parapsilosis cgmcc2.3989 measured after 48 hrs by broth microdilution method; type: functional
How it was run: (§3)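 Modified CLSI M27-A2 microdilution. Yeast colonies were diluted in MOPS-buffered RPMI 1640 to a final (0.5–1) × 10^3 CFU mL−1 and mixed with an equal volume of peptide serially diluted in 0.2% BSA. After 48 h at 28 °C, MIC was read at A492 as the lowest concentration inhibiting 95% of growth. At least three independent experiments, each with three technical replicates.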

[8] = test system: Escherichia coli; test: Antibacterial activity against Escherichia coli ATCC 25922 measured after 18 to 24 hrs in presence of FeCl3; type: functional
[9] = test system: Staphylococcus aureus; test: Bactericidal activity against Staphylococcus aureus ATCC 25923 incubated for 24 hrs followed by replating on agar plate and measured after overnight incubation; type: functional; details: for MBC: ATCC 25923, 24 h, read-out: MBC>99.9
How it was run: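 After the 24 h, 37 °C MHB microdilution MIC assay, 50 μL from each well was plated on agar and incubated overnight. MBC taken as lowest peptide concentration killing >99.9% of cells. At least three independent experiments, each with three technical replicates.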

[10] = test system: Staphylococcus aureus; test: Antibacterial activity against Staphylococcus aureus ATCC 29213 measured after 18 to 24 hrs in presence of CaCl2; type: functional
[11] = test system: Escherichia coli; test: Antibacterial activity against Escherichia coli ATCC 25922 measured after 18 to 24 hrs in presence of NH4Cl; type: functional
[12] = test system: Candida tropicalis; test: Antifungal activity against Candida tropicalis cgmcc2.1975 measured after 48 hrs by broth microdilution method; type: functional; how it was run: as §3
[13] = test system: Escherichia coli; test: Antibacterial activity against Escherichia coli 078 measured after 24 hrs; type: functional; how it was run: as §2
[14] = test system: Escherichia coli; test: Bactericidal activity against Escherichia coli 078 incubated for 24 hrs followed by replating on agar plate and measured after overnight incubation; type: functional; details: for MBC: Escherichia coli, 078, 24 h, read-out: MBC>99.9
How it was run: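 After the 24 h, 37 °C MHB microdilution (0.5–1 × 10^5 CFU mL−1 inoculum, peptides diluted in 0.2% BSA), 50 μL from each well was plated on agar and incubated overnight. MBC was taken as the lowest concentration killing >99.9% of cells. Three or more independent experiments, each with triplicate technical replicates.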

[15] = test system: Pseudomonas aeruginosa; test: Bactericidal activity against Pseudomonas aeruginosa ATCC 27853 incubated for 24 hrs followed by replating on agar plate and measured after overnight incubation; type: functional; details: for MBC: ATCC 27853, 24 h, read-out: MBC>99.9; how it was run: as §1
[16] = test system: Staphylococcus aureus; test: Antibacterial activity against Staphylococcus aureus ATCC 29213 measured after 18 to 24 hrs in presence of FeCl3; type: functional
[17] = test system: Candida albicans; test: Antifungal activity against Candida albicans cgmcc2.2086 measured after 48 hrs in presence of NH4Cl by broth microdilution method; type: functional
[18] = test system: Escherichia coli; test: Bactericidal activity against Escherichia coli K99 incubated for 24 hrs followed by replating on agar plate and measured after overnight incubation; type: functional; details: for MBC: K99, 24 h, read-out: MBC>99.9; how it was run: as §1
[19] = test system: Escherichia coli; test: Antibacterial activity against Escherichia coli ATCC 25922 measured after 24 hrs; type: functional; how it was run: as §2
[20] = test system: Escherichia coli; test: Antibacterial activity against Escherichia coli K88 measured after 24 hrs; type: functional; how it was run: as §2
[21] = test system: Escherichia coli; test: Antibacterial activity against Escherichia coli ATCC 25922 measured after 18 to 24 hrs in presence of ZnCl2; type: functional
[22] = Therapeutic index, ratio of MHC10 for hemolytic activity in human RBC to MIC95 against Candida tropicalis cgmcc2.1975; type: toxicity; details: human red blood cells (erythrocytes), read-out: TI
How it was run: (§4)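 Therapeutic index = MHC divided by MIC. MHC is the lowest concentration giving >10% lysis of human RBC (1 h, 37 °C, 1-128 µM, A576). MIC is 95% growth inhibition by broth microdilution: bacteria in MHB 24 h at 37 °C; Candida in MOPS-buffered RPMI 1640 at (0.5–1) × 10^3 CFU mL−1, 48 h at 28 °C.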

[23] = Therapeutic index, ratio of MHC10 for hemolytic activity in human RBC to MIC95 against Staphylococcus aureus ATCC 25923; type: toxicity; details: human red blood cells (erythrocytes), read-out: TI; how it was run: as §4
[24] = test system: Erythrocyte; test: Hemolytic activity in human RBC measured after 1 hr; type: ADME, cell-based
How it was run: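 Fresh healthy-donor human erythrocytes at ~1% (v/v) in PBS pH 7.4, mixed 1:1 with peptide (1–128 µM), 1 h at 37 °C. After centrifugation at 1000×g, supernatant hemoglobin read at 576 nm. Untreated cells set 0% and 0.1% Triton X-100 set 100%. MHC defined as the concentration giving >10% hemolysis. Three or more independent experiments, triplicates.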

[25] = Therapeutic index, ratio of MHC10 for hemolytic activity in human RBC to MIC95 against Candida albicans cgmcc2.2086; type: toxicity; details: human red blood cells (erythrocytes), read-out: TI; how it was run: as §4
[26] = Therapeutic index, ratio of MHC10 for hemolytic activity in human RBC to MIC95 against Escherichia coli ATCC 25922; type: toxicity; details: human red blood cells (erythrocytes), pooled result: one value given for 9 cell lines, strains, targets or settings, read-out: TI; how it was run: as §4
[27] = Lodderomyces parapsilosis, cgmcc2.3989, 48 h

Compound: CC(C)(O/N=C(\C(=O)N[C@@H]1C(=O)N2C(C(=O)[O-])=C(C[n+]3ccccc3)CS[C@H]12)c1csc(N)n1)C(=O)O [CEFTAZIDIME]
- MBC [1]: 1 µM (≈ 0.547 µg/mL)
- MIC95 [2]: 2 µM
- MIC95 [3]: 16 µM
- MIC95 [4]: 4 µM
- MIC95 ([5]; UB1005, 24 h): 1 µM (≈ 0.547 µg/mL)
- MIC95 ([6]; ATCC 27853, 24 h): 2 µM (≈ 1.09 µg/mL)
- MIC95 [7, 27]: > 128 µM
- MIC95 [8]: 2 µM
- MBC [9]: 32 µM (≈ 17.5 µg/mL)
- MIC95 [10]: 32 µM
- MIC95 [11]: 2 µM
- MIC95 ([12]; cgmcc2.1975, 48 h): > 128 µM
- MIC95 ([13]; Escherichia coli, 078, 24 h): 0.5 µM (≈ 0.273 µg/mL)
- MBC [14]: 0.5 µM (≈ 0.273 µg/mL)
- MBC [15]: 4 µM (≈ 2.19 µg/mL)
- MIC95 [16]: 16 µM
- MIC95 ([17]; cgmcc2.2086, 48 h): > 128 µM
- MBC [18]: 1 µM (≈ 0.547 µg/mL)
- MIC95 ([19]; ATCC 25922, 24 h): 2 µM (≈ 1.09 µg/mL)
- MIC95 ([20]; K88, 24 h): 1 µM (≈ 0.547 µg/mL)
- MIC95 [21]: 2 µM

Compound: CC[C@H](C)[C@H](NC(=O)CN)C(=O)NCC(=O)N[C@@H](C)C(=O)N[C@H](C(=O)N[C@@H](CC(C)C)C(=O)N[C@@H](CCCCN)C(=O)N[C@H](C(=O)N[C@@H](CC(C)C)C(=O)N[C@H](C(=O)N[C@H](C(=O)NCC(=O)N[C@@H](CC(C)C)C(=O)N1CCC[C@H]1C(=O)N[C@@H](C)C(=O)N[C@@H](CC(C)C)C(=O)N[C@H](C(=O)N[C@@H](CO)C(=O)N[C@@H](Cc1c[nH]c2ccccc12)C(=O)N[C@H](C(=O)N[C@@H](CCCCN)C(=O)N[C@@H](CCCNC(=N)N)C(=O)N[C@@H](CCCCN)C(=O)N[C@@H](CCCNC(=N)N)C(=O)N[C@@H](CCC(N)=O)C(=O)N[C@@H](CCC(N)=O)C(N)=O)[C@@H](C)CC)[C@@H](C)CC)[C@@H](C)O)[C@@H](C)O)C(C)C)C(C)C [MELITTIN]
- MBC [1]: 2 µM (≈ 5.69 µg/mL)
- MIC95 [2]: 8 µM
- MIC95 [3]: 4 µM
- MIC95 [4]: 4 µM
- MIC95 ([5]; UB1005, 24 h): 2 µM (≈ 5.69 µg/mL)
- selectivity ratio [22]: 0.32
- MIC95 ([6]; ATCC 27853, 24 h): 2 µM (≈ 5.69 µg/mL)
- MIC95 [7, 27]: 2 µM (≈ 5.69 µg/mL)
- MIC95 [8]: 2 µM
- MBC [9]: 8 µM (≈ 22.8 µg/mL)
- MIC95 [10]: 8 µM
- MIC95 [11]: 2 µM
- selectivity ratio [23]: 0.35
- MIC95 ([12]; cgmcc2.1975, 48 h): 4 µM (≈ 11.4 µg/mL)
- MIC95 ([13]; Escherichia coli, 078, 24 h): 2 µM (≈ 5.69 µg/mL)
- MBC [14]: 2 µM (≈ 5.69 µg/mL)
- MBC [15]: 4 µM (≈ 11.4 µg/mL)
- MHC10 [24]: 1 µM
- selectivity ratio [25]: 0.32
- MIC95 [16]: 4 µM
- MIC95 ([17]; cgmcc2.2086, 48 h): 4 µM
- MBC [18]: 2 µM (≈ 5.69 µg/mL)
- MIC95 ([19]; ATCC 25922, 24 h): 2 µM (≈ 5.69 µg/mL)
- selectivity ratio [26]: 0.54
- MIC95 ([20]; K88, 24 h): 1 µM (≈ 2.85 µg/mL)
- MIC95 [21]: 2 µM

Compound: GENTAMICIN
- MBC>99.9 ([1]; Salmonella enterica subsp. enterica serovar Typhimurium): 4 µM
- MIC95 [2]: 1 µM
- MIC95 [3]: 1 µM
- MIC95 [4]: 4 µM
- MIC95 [5]: 0.5 µM
- MIC95 [6]: 1 µM
- MIC95 [7]: > 128 µM
- MIC95 [8]: 1 µM
- MBC>99.9 [9]: 1 µM
- MIC95 [10]: 4 µM
- MIC95 [11]: 1 µM
- MIC95 [12]: > 128 µM
- MIC95 [13]: 0.5 µM
- MBC>99.9 [14]: 0.5 µM
- MBC>99.9 [15]: 1 µM
- MIC95 [16]: 1 µM
- MIC95 [17]: > 128 µM
- MBC>99.9 [18]: 0.5 µM
- MIC95 [19]: 1 µM
- MIC95 [20]: 1 µM
- MIC95 [21]: 1 µM
